RAD54 branch: inhibitors of human RAD54 branch migration, primary screen, biochemical, fluorescence, single point; DNA repair and recombination protein RAD54-like (Homo sapiens), Q92698; RAD54 Holliday junction branch migration, FAM/BHQ fluorescence; inhibition, % at 10.4 µM; 360,000 tested, 0.14% active; AID 602329, 2012;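 active = mean normalized replicate activity at least 40 and at least half of replicates scoring 40 or more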;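 note: 0% = median of neutral control wells and 100% = median of positive control wells; inhibitors cause a drop in the FAM fluorescence signal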
Target sequence (Q92698 whole entry, looked up): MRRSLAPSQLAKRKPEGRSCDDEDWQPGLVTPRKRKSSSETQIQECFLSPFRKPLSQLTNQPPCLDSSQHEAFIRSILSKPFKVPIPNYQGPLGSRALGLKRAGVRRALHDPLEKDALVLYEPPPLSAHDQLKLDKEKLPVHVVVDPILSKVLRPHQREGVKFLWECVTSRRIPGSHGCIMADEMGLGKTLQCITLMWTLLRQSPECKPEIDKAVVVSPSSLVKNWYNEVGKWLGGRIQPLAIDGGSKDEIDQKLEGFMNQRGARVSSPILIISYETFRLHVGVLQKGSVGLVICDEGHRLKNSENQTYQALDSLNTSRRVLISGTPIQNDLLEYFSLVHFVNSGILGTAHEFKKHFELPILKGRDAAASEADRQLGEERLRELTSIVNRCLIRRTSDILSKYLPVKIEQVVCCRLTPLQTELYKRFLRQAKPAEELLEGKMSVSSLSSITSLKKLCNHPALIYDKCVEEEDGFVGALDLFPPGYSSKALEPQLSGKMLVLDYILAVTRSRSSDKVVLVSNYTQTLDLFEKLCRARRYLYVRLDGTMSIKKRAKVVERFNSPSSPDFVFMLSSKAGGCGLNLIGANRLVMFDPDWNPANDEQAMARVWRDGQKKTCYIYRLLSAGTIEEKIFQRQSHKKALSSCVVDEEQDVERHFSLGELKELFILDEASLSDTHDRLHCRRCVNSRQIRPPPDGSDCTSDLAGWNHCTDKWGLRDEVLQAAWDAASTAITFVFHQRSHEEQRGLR
FID counter: compounds displacing fluorescent DNA intercalator, primary screen, artefact control for HCV NS3 helicase inhibitor project, biochemical, FID fluorescence | AID 1845, 2009 | DNA fluorescent intercalator displacement | 290,000 tested, 0.17% active | inhibition, % at 7.9 µM; in the data active = inhibition above about 37%;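 note: 0% = vehicle and 100% = reference compound; higher means more ethidium bromide displaced from hairpin DNA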
VIM-2 inhibitor: VIM-2 metallo-beta-lactamase inhibitors, primary screen, biochemical, epi-absorbance readout, Pseudomonas aeruginosa enzyme; AID 1527, 2009; 290,000 tested, 0.89% active; purified VIM-2, nitrocefin hydrolysis, epi-absorbance fluorescence; inhibition, % at 5.6 µM;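 active = inhibition above the mean of all tested compounds plus 3 SD, cutoff set per screening run, cut at about 7.5% in these data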;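 note: red hydrolysis product quenches plate fluorescence so inhibitors raise well fluorescence; 0% = enzyme with DMSO and 100% = DMSO without enzyme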
PvdQ acylase: P. aeruginosa PvdQ acylase inhibitors, primary screen, biochemical, fluorescence, plate reader and imaging, single point | PvdQ acylase [Pseudomonas aeruginosa LESB58] | purified PvdQ acylase | inhibition, % at 10 µM | 340,000 tested, 0.063% active; in the data active = inhibition above about 30%, passing the limit was not always enough;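 note: 0% = vehicle neutral wells and 100% = reference inhibitor wells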
IMP-1 inhibitor: IMP-1 metallo-beta-lactamase inhibitors, primary screen, biochemical, epi-absorbance readout, Pseudomonas aeruginosa enzyme | purified IMP-1, nitrocefin hydrolysis, epi-absorbance fluorescence | metallo-beta-lactamase IMP-1 (Pseudomonas aeruginosa) | inhibition, % at 5.6 µM | 290,000 tested, 0.45% active;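 active = inhibition above the mean plus 3 SD of all compounds in the same screening run, cut at about 4.5% in these data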;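 note: 0% = IMP-1 with DMSO and 100% = DMSO wells lacking enzyme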
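System: Purified IMP-1 | Read-out basis: Percent enzyme inhibition | Controls: IMP-1 with DMSO as 0%, enzyme-free DMSO as 100% | Replicates: One well per compound | Doses: 5.6 µM nominal single concentration | Detection: Epi-absorbance fluorescence, 480 nm excitation, 530 nm emission | Incubation: 25 °C, 15 min preincubation, 25 min reaction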
* hit, by the source's call; . = not tested or not shown; ! = a repeat was not active. Only some compounds are listed: those with a hit (about 1% of all), similar ones and a draw of the others.

SMILES	RAD54 branch	FID counter	VIM-2 inhibitor	PvdQ acylase	IMP-1 inhibitor
CN1CCN(S(=O)(=O)c2ccc(NC(=S)NC(=O)c3ccc(Cl)cc3)cc2)CC1	.	7.6	27.4*	-3.8	-2.4
CNC[C@H]1Oc2ncc(C#CC3CCCCC3)cc2C(=O)N([C@@H](C)CO)C[C@H]1C	16.1	.	.	.	.
Cc1cc(C)c2c(c1)C1C=CCC1C(c1ccc(S(=O)(=O)N3CCOCC3)cc1)N2 (stereo not given)	-6.8	-3.3	-0.7	-4.9	5.8*
Oc1ccc(/C=N/N(Cc2ccccc2)c2ccccc2)c(O)c1O	.	-28.7	0.9	-14.6	5.1*
CCC(=O)N1[C@H](CO)[C@@H](c2ccc(-c3ccccc3)cc2)[C@H]1CNC(=O)COC	-0.7	.	.	.	.
Cc1cc(-c2n[nH]c(=S)n2Cc2ccccc2)cs1	.	-12.2	7.9*	-2.6	-0.2
O=C(NCCNC(=O)c1cc(OCC(F)(F)F)ccc1OCC(F)(F)F)Nc1cccc(C(F)(F)F)c1	4.9	-13.9	0.5	-7.6	7.0*
Cc1cccc2cc(CN(Cc3cccnc3)C(=O)c3ccncc3)c(=O)[nH]c12	7.9	-14.8	-1.2	1.4	-3.0
C=CCOc1ccc(CN(C)CC(=O)Nc2ccc3c(c2)CCC3)cc1	.	36.9*	-1.7	-11.0	0.4
CN(C)c1ccc(/C=C/C(=O)c2ccc(O)cc2)cc1	.	.	.	4.2	.
CO[C@H]1CN(C)C(=O)c2cc(NC(=O)Nc3c(C)noc3C)ccc2OC[C@@H](C)N(CC2CC2)C[C@H]1C	2.7	.	.	.	.
Fc1ccc(-c2n[nH]c(=S)n2-c2ccc3c(c2)OCCO3)cc1	.	-14.7	9.2*	-7.4	-0.4
N#CC(OC(=O)c1ccccc1)c1cccc([N+](=O)[O-])c1 (stereo not given)	4.3	.	.	72.0*	.
CC12CCC(=O)N1C(C(=O)Nc1nc3c(F)cc(F)cc3s1)CS2 (stereo not given)	-14.3	-23.8	-4.0	-10.1	10.6*
COC(=O)c1cc(N=CC2=C(O)CC(C)(C)CC2=O)cc(C(=O)OC)c1	.	-16.2	-6.8	0.4	-3.0
CO[C@@H]1CN(C)C(=O)c2cc(NC(=O)C3CC3)ccc2OC[C@@H](C)N(C)C[C@H]1C	-0.4	.	.	.	.
Cc1cccc(CC2CC(=O)N(c3nc4ccccc4s3)C2=O)c1 (stereo not given)	5.9	-30.0	0.8	-18.0	8.6*
O=C(Cc1ccccc1)Nc1nc2ccccc2s1	7.5	-2.7	0.6	-1.5	-2.1
Cc1c(C)c2ccc(OC(C)C(=O)NCc3ccccn3)cc2oc1=O (stereo not given)	2.2	-22.0	-0.3	-5.9	-4.4
Cc1ccc(C(C#N)c2ccc3c(C(F)(F)F)cc(C(F)(F)F)nc3n2)cc1 (stereo not given)	.	2.3	-0.1	-10.5	-1.2
COc1ccccc1Nc1cc(C)nc2c(C)cccc12	8.4	.	.	.	.
O=C(O)C1C2C=CC(C2)C1C(=O)Nc1ccccc1Br (stereo not given)	-13.4	-2.6	-0.4	-21.2	32.2*
Clc1cccc(CSc2nnc([C@@H]3CCCN3)o2)c1	2.1	2.2	1.9	0.6	2.0
CCOC(=O)c1cnc(-n2nc(C)cc2C)nc1NCCc1ccccc1	-3.0	-21.2	9.6*	-4.0	-4.2
CC(C)(C)NC(=O)c1cc(Cl)ccc1[N+](=O)[O-]	.	3.8	-3.0	36.2*	-3.2
SMILES	RAD54 branch	FID counter	VIM-2 inhibitor	PvdQ acylase	IMP-1 inhibitor
O=C(c1ccc(S(=O)(=O)N2CCCCCC2)cc1)N1CCC(CN2C(=O)c3cccc4cccc(c34)C2=O)CC1	-0.4	-1.1	-3.8	-10.2	5.2*
O=C(C[n+]1cc(-c2ccccc2)n2c1CCCCC2)c1ccc(Br)cc1	.	41.9*	-2.3	-2.2	-1.2
CN1CCN(c2ccc(NC(=S)NC(=O)c3cccc4c(Cl)cccc34)cc2)CC1	-3.9	2.3	8.3*	-3.7	-1.6
O=C1c2cccc3c([N+](=O)[O-])ccc(c23)C(=O)N1CCc1ccccn1	1.8	-0.3	-0.8	0.0	-2.4
O=C(CN(CCc1ccccc1)Cc1ccccc1)Oc1ccccc1P(=O)(O)O	-5.0	-28.4	11.0*	0.0	0.0
COc1ccc(CCN2C(=O)CC(Cc3ccccc3)C2=O)cc1OC (stereo not given)	.	-28.1	-1.5	-14.7	-2.5
CN(C)CCCN1C(=O)c2oc3ccc(Cl)cc3c(=O)c2C1c1cccnc1 (stereo not given)	-11.1	4.8	1.5	-9.9	6.4*
CCS(=O)(=O)Nc1ccc2c(c1)C(=O)N(C)[C@H]1CC[C@@H](CC(=O)NC)O[C@@H]1CO2	-0.7	.	.	.	.
Cc1cccc(C(=O)NNC(=O)C2CC2)c1	0.7	-2.6	8.7*	-1.5	-2.0
CC1CN(c2ccc([N+](=O)[O-])c(NCCOc3ccccc3)c2)CC(C)N1 (stereo not given)	11.5	26.4	-3.2	8.5	-5.1
C[C@H]1CCCCO[C@@H](CN(C)Cc2ccc(C(F)(F)F)cc2)[C@@H](C)CN([C@@H](C)CO)C(=O)c2cc(NC(=O)CCCN(C)C)ccc2O1	11.9	.	.	.	.
O=C(O)c1cc(Cl)c2c(c1)[C@@H]1C=CC[C@@H]1[C@H](c1ccc(S(=O)(=O)N3CCOCC3)cc1)N2	-17.2	-16.5	1.3	-7.7	11.1*
CC(C)(O)c1[nH]c2ccc(C#N)cc2c1C(C)(C)O	.	-9.2	2.5	.	4.9*
COc1ccc(-c2c(C)nn3c(-c4ccccc4)cc(C)nc23)cc1	-9.9	-3.1	-3.2	-0.7	-3.7
Cc1cc2c3c(ccc(C)c3n1)N=CN2c1ccccc1	.	3.8	8.4*	-17.4	-0.3
CCc1[nH]nc2c1C1(CCN(C(=O)OCc3ccccc3)CC1)C(C#N)=C(N)O2	0.9	2.0	10.7*	-0.6	-0.4
Cc1cc(C)cc(N2CC(C)Cn3c2nc2c3c(=O)[nH]c(=O)n2C)c1 (stereo not given)	-3.2	-34.1	8.6*	-17.1	-4.7
CCOC(=O)c1c(C)cc(C)n2c1nc1ccccc12	4.7	-5.0	10.8*	3.1	-4.4
CC(=O)c1ccc(N2CCN(c3ccc4cc(S(=O)(=O)N5CCC(C)CC5)ccc4n3)CC2)cc1	2.3	-1.6	-2.0	-5.4	12.4*
COc1ccccc1/C=C/C=c1\sc2nc(=O)c(Cc3ccccc3)nn2c1=O	.	-19.0	0.7	5.3	7.9*
Cc1cc(Nc2ccc(C)c(C)c2)c2ccccc2n1	28.2	10.3	8.6*	-7.5	-0.5
C[C@H](CO)N1C[C@H](C)[C@H](CN(C)Cc2ccc(Cl)c(Cl)c2)OCc2cnnn2CCCC1=O	10.3	.	.	.	.
COc1ccc(N2CCc3c(C)nc4c(OC)cccc4c32)cc1	.	3.8	12.1*	24.6	-1.8
C[C@@H]1CN([C@@H](C)CO)S(=O)(=O)c2ccc(C#CC3CC3)cc2O[C@@H]1CN(C)CC1CC1	-4.4	.	.	.	.

Assay outcomes from PubChem BioAssay.
